Source: PubChem BioAssay
Only some compounds are listed: those with a hit (about 2.9% of all), similar ones and a draw of the others.
HCV core dimer: HCV core protein dimerization inhibition | 0.33% of 300,000 active | inhibition, % at 5 µM | AID 1899 | TR-FRET GST/Flag-core106 dimerization, 1536-well;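 active = inhibition above the mean of all tested compounds plus 3 SD, set per screening campaign, cut at about 45% in these data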
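Material: GST/Flag-tagged HCV core106 proteins. Incubation: 4 h, 22.5 °C incubation. Read-out basis: inhibition (%) from 671 over 617 nm ratio. Measured by: TR-FRET, excitation 340 nm, emission 617 and 671 nm.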
APOBEC3G inh: APOBEC3G (human) deaminase inhibition; inhibition, % at 20 µM; recombinant A3G, ssDNA deamination FAM/TAMRA fluorescence; Q9HC16; AID 493012; 0.28% of 330,000 active;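 active = inhibition of at least 40% at 20 µM, with no more than 30% in the related APOBEC3A deaminase screen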;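 note: plate controls were DMSO wells with A3G for no effect and wells lacking A3G enzyme for full effect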
Target sequence (Q9HC16 whole entry, looked up): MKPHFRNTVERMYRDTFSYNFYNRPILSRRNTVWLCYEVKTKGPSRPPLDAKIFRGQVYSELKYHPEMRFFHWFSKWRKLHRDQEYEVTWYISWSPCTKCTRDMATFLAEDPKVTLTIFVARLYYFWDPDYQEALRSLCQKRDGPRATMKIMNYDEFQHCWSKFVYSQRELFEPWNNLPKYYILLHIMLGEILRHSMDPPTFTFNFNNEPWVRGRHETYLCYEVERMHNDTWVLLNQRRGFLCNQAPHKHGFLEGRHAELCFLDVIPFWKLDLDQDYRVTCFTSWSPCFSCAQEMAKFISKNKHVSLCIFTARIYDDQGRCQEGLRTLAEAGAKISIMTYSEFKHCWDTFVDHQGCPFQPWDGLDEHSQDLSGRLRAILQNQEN
ABHD5-PLIN5 inh: inhibitors of human ABHD5-perilipin-5 interaction; inhibition, % at 4 µM; Split G. princeps luciferase complementation, luminescence, 4 h; 0.78% of 360,000 active; Q00G26+Q8WTS1;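 active = inhibition above the mean inhibition across every tested compound plus 3 SD, cut at about 22% in these data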;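 note: 0% = DMSO only wells and the 100% control is not disclosed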
HCV NS3 hel inh: inhibitors of Hepatitis C virus NS3 helicase | inhibition, % at 10.9 µM | AID 1800 | NS3 helicase DNA unwinding, Cy5 molecular beacon fluorescence | 0.56% of 290,000 active;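 active = inhibition above the mean of all tested compounds plus 3 SD, set per campaign, cut at about 35% in these data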;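 note: 0% = DMSO wells and 100% = thioflavine S control wells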
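Measured by: Cy5 fluorescence, 0 and 60 min reads / Assay system: NS3 helicase fragment of HCV / Control set: low DMSO, high thioflavine S at 110 µM / Times: 1 h reaction at 25 °C, ATP-initiated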
PRMT1 FP inh: PRMT1 (human) inhibition, primary screen; Q99873; recombinant PRMT1, activity-based probe fluorescence polarization; inhibition, % at 2.79 µM; 1.3% of 370,000 active; AID 652257;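 active = inhibition above about 21% made by adding two undisclosed values, limit read from the data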
A3A deaminase: blocks human APOBEC3A ssDNA deamination; recombinant A3A, FAM/TAMRA ssDNA deamination fluorescence; P31941; inhibition, % at 20 µM; 0.41% of 330,000 active;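 active = at least 40% inhibition at 20 µM here, with at most 30% in a related deaminase screen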;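 note: plate controls were A3A with DMSO for no effect and wells lacking A3A enzyme for full effect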
Target sequence (P31941 whole entry, looked up): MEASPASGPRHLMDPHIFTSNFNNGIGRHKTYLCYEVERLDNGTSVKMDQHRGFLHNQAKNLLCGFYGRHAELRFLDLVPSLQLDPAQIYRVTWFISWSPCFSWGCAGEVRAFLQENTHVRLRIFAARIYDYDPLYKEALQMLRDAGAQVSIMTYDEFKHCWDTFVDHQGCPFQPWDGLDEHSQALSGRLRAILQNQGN
NS3 hel confirm: confirmation of Hepatitis C virus NS3 helicase inhibitors; inhibition, % at 10.9 µM; 31% of 1,600 active; shares compounds with HCV NS3 hel inh; NS3 helicase DNA unwinding, Cy5 molecular beacon fluorescence;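 active = inhibition above the mean of all tested compounds plus 3 SD, cutoff set per campaign, cut at about 36% in these data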
FID counter trip: intercalator displacement, NS3 helicase counter-screen | shares compounds with HCV NS3 hel inh | DNA fluorescent intercalator displacement, fluorescence | inhibition, % at 7.9 µM | 4% of 1,600 active; in the data active = inhibition above about 37%;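 note: 0% = vehicle and 100% = reference compound; higher means more displacement of ethidium bromide from the DNA hairpin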
Starred values were filed as active, the others as inactive.

For Cc1ccc(CSC2=Nc3ccccc3C3=NC(CCC(=O)NCc4ccco4)C(=O)N23)cc1 (stereo not drawn) the results were HCV core dimer 32, APOBEC3G inh -2, ABHD5-PLIN5 inh 2, HCV NS3 hel inh 47*, PRMT1 FP inh 0, A3A deaminase -3, NS3 hel confirm -14 and FID counter trip -38.
For O=C(Nc1ccc(Cl)cc1Cl)C1CCCO1 (stereo not drawn) the results were HCV core dimer 7, APOBEC3G inh -7, ABHD5-PLIN5 inh 1, HCV NS3 hel inh 3, PRMT1 FP inh -4 and A3A deaminase -7.
`COc1ccc(Br)cc1C1Nc2cccc3cccc(c23)N1` gave HCV core dimer 45, APOBEC3G inh -2, ABHD5-PLIN5 inh 3, HCV NS3 hel inh 97*, PRMT1 FP inh 2, A3A deaminase -1, NS3 hel confirm -28 and FID counter trip 27.
`Cc1cc(C(=O)CSc2nnc(-c3ccco3)o2)c(C)n1CC1COc2ccccc2O1` (stereo not drawn) gave ABHD5-PLIN5 inh 0, HCV NS3 hel inh 42*, PRMT1 FP inh 2, NS3 hel confirm 1 and FID counter trip -41.
`CCCCCCCCN1CC(Cc2cc3ccccc3c3ccccc23)N(c2ccccc2)c2ccccc2C1=O` (stereo not drawn) gave ABHD5-PLIN5 inh -8 and PRMT1 FP inh -3.
Screening CN(C)c1ccc(NC(=O)C2C3C=CC(C3)C2C(=O)O)cc1 (stereo not drawn) returned APOBEC3G inh 5, ABHD5-PLIN5 inh -4, HCV NS3 hel inh 56*, PRMT1 FP inh 18, A3A deaminase -3, NS3 hel confirm 30 and FID counter trip 14.
For CC1=NN(c2ccccc2)C(=O)/C1=C/C=C/C=C/N(C)C the results were HCV core dimer -31, APOBEC3G inh -1, ABHD5-PLIN5 inh 17, HCV NS3 hel inh 39*, PRMT1 FP inh -3, A3A deaminase 4, NS3 hel confirm -16 and FID counter trip 12.
For CCOC(=O)/C=C/C(=O)OCc1csc(CC(=O)Nc2ccccc2C)n1 the results were HCV core dimer -13, APOBEC3G inh 3, ABHD5-PLIN5 inh 3, HCV NS3 hel inh 38*, PRMT1 FP inh 0, A3A deaminase 9, NS3 hel confirm -19 and FID counter trip -25.
Nc1c(C(=O)N2CCCCC2)sc2nc3c(cc12)CCCC3 was read as HCV core dimer 0, APOBEC3G inh -4, ABHD5-PLIN5 inh -6, HCV NS3 hel inh 4, PRMT1 FP inh -1 and A3A deaminase 1.
Screening CCOC(=O)c1cnc2c(C)cc(C)cc2c1NCCCN1CCOCC1 returned APOBEC3G inh -6, ABHD5-PLIN5 inh 12, HCV NS3 hel inh 41*, PRMT1 FP inh -3, A3A deaminase -4, NS3 hel confirm 0 and FID counter trip 77*.
For O=C(NC1CCCc2ccccc21)c1cc(S(=O)(=O)N2CCOCC2)ccc1F (stereo not drawn) the results were HCV core dimer -38, APOBEC3G inh -15, ABHD5-PLIN5 inh -6, HCV NS3 hel inh -3, PRMT1 FP inh 2 and A3A deaminase -3.
Screening CC(C)(C)OC(=O)N1CCC2(CC1)Oc1ccc(Cl)cc1C(=O)C21CC(c2ccc(Cl)cc2)=NO1 (stereo not drawn) returned HCV core dimer 24, ABHD5-PLIN5 inh 9 and PRMT1 FP inh 1.
Screening Nc1nc(-c2ccco2)cs1 returned HCV core dimer -6, APOBEC3G inh -5, ABHD5-PLIN5 inh -10, HCV NS3 hel inh 37*, PRMT1 FP inh 8, A3A deaminase -1, NS3 hel confirm -14 and FID counter trip -1.
Screening COC(=O)[C@]12C[C@H](CC(=O)NCc3cccc(C(F)(F)F)c3)C(=O)N(CCc3ccc(OC)c(OC)c3)C1=C[C@H](C(C)C)O[C@@H]2C1CC1 returned PRMT1 FP inh -1.
`CCN(C(=S)NCCOC)c1cccc2ccccc12` gave HCV core dimer -5, APOBEC3G inh -7, ABHD5-PLIN5 inh 3, HCV NS3 hel inh 44*, PRMT1 FP inh 0, A3A deaminase 4, NS3 hel confirm 1 and FID counter trip -31.
`Cc1ccc(C)n1Cc1ccc(C(=O)O)cc1` gave HCV core dimer -47, APOBEC3G inh 92, ABHD5-PLIN5 inh 2, HCV NS3 hel inh 38*, A3A deaminase 97, NS3 hel confirm 80* and FID counter trip -1.
`COc1ccc(C(=O)CC(=O)C(=O)Nc2ccc([N+](=O)[O-])cc2C)cc1` gave HCV core dimer 1, APOBEC3G inh 0, ABHD5-PLIN5 inh 6, HCV NS3 hel inh 37*, PRMT1 FP inh -4, A3A deaminase -5, NS3 hel confirm -8 and FID counter trip -7.
For Cc1noc(C)c1C(=O)OC(C)C(=O)Nc1ccc([N+](=O)[O-])cc1C(F)(F)F (stereo not drawn) the results were ABHD5-PLIN5 inh 3 and PRMT1 FP inh 4.
Cc1ccc(S(=O)(=O)Nc2cc(C(=O)O)ccc2N2CCCCC2)cc1 was read as HCV core dimer 8, APOBEC3G inh -1, ABHD5-PLIN5 inh 2, HCV NS3 hel inh 75*, PRMT1 FP inh -1, A3A deaminase -2, NS3 hel confirm 17 and FID counter trip -39.
Screening COc1ccc(C)cc1NCc1cc(=O)oc2cc(-c3ccccc3)c(O)cc12 returned HCV core dimer 13, APOBEC3G inh 0, ABHD5-PLIN5 inh -5, HCV NS3 hel inh 49*, PRMT1 FP inh -4, A3A deaminase 3, NS3 hel confirm 0 and FID counter trip 10.
`CCOc1ccc(N2C(=O)CC(Sc3nc(CC(C)C)ccc3C#N)C2=O)cc1` (stereo not drawn) gave HCV core dimer 23, APOBEC3G inh -8, ABHD5-PLIN5 inh -14, HCV NS3 hel inh 39*, PRMT1 FP inh 5, A3A deaminase -3, NS3 hel confirm 65* and FID counter trip -12.
For O=C(CSc1nnc(-c2cccnc2)n1Cc1ccco1)NCc1ccc2c(c1)OCO2 the results were HCV core dimer -2, APOBEC3G inh -4, ABHD5-PLIN5 inh 4, HCV NS3 hel inh 2, PRMT1 FP inh -2 and A3A deaminase -1.
COc1ccc(CCNC(=O)/C=C/c2ccco2)cc1 was read as HCV core dimer 7, APOBEC3G inh -4, ABHD5-PLIN5 inh 7, HCV NS3 hel inh 41*, PRMT1 FP inh 6, A3A deaminase -4, NS3 hel confirm -22 and FID counter trip 6.
`CS(=O)(=O)N1N=C(c2ccco2)CC1c1ccccc1Cl` (stereo not drawn) gave HCV core dimer 7, APOBEC3G inh -3, ABHD5-PLIN5 inh 0, HCV NS3 hel inh 36*, PRMT1 FP inh 0, A3A deaminase 2, NS3 hel confirm -19 and FID counter trip -9.
Cc1cc(C(=O)CCC(=O)Nc2ncccc2O)c(C)s1 was read as HCV core dimer -2, APOBEC3G inh -3, ABHD5-PLIN5 inh -15, PRMT1 FP inh 0 and A3A deaminase 2.
For COc1ccc(C2CC(=O)N3CN(Cc4ccco4)CSC3=C2C#N)cc1 (stereo not drawn) the results were HCV core dimer -2, APOBEC3G inh -3, ABHD5-PLIN5 inh -17, HCV NS3 hel inh 33, PRMT1 FP inh 20 and A3A deaminase -1.
